# PvdQ acylase – blocks Pseudomonas aeruginosa PvdQ acylase activity | 340,000 compounds, 0.063% hits | purified PvdQ acylase, fluorescence plate reader | AID 488965 | inhibition, % at 10 µM; in the data active = inhibition above about 30%, passing the limit was not always enough; inconclusive = no clear call, values can overlap the other calls
# SR-BI HDL uptake – inhibitors of mouse SR-BI mediated HDL lipid uptake | inhibition, % at 12.5 µM | Q61009 | 320,000 compounds, 0.96% hits | ldlA[mSR-BI] CHO cells, DiI-HDL uptake fluorescence, 3 h;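 active = mean replicate inhibition of at least 70% and a set share of replicates each scoring 70 or more; inconclusive = meets just one of the two criteria; inactive = fails both criteria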
# Target sequence (Q61009 whole entry, looked up): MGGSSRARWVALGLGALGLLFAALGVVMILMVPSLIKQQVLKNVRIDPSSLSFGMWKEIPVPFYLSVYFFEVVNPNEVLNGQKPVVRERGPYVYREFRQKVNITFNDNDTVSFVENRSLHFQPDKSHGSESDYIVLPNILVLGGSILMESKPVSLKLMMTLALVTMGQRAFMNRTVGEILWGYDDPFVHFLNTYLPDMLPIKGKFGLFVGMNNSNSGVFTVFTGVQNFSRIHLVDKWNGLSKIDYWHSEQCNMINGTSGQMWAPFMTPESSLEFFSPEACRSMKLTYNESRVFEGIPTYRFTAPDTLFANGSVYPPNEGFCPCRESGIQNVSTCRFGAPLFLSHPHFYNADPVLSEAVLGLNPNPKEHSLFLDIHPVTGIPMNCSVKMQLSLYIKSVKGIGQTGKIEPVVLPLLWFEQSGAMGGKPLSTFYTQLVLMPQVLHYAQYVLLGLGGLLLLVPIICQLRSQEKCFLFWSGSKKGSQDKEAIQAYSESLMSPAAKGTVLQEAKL
# SR-BI DiI-HDL act – enhances SR-BI lipid uptake from DiI-HDL. 320,000 compounds, 0.096% hits. CHO ldlA[mSR-BI] cells, DiI-HDL uptake fluorescence, 3 h; 100 = double the neutral-control signal. activation, % at 12.5 µM;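 active = mean replicate activation of at least 60% and every replicate at or above 60%; inconclusive = mean or all-replicate condition met, but not both; inactive = mean below 60% and not all replicates reaching 60%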
#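 Test system: SR-BI-overexpressing, LDLR-lacking CHO cells; Also added: labelled HDL, 10 µg/mL; Measured by: bottom-read cell fluorescence after medium removal, ex 550/em 595 nm; Timing: 3 h uptake period with compound, 37 °C; Buffer or medium: F12, 0.5% BSA, 25 mM HEPES; Doses: single compound concentration, delivered by pin transfer.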
# dFosB activator – enhances mouse delta FosB homodimer DNA binding | activation, % at 25 µM | 340,000 compounds, 0.99% hits | purified delta FosB, TAMRA-CDK5 oligo fluorescence polarization; percent of positive-control signal above neutral wells | P13346;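 active = mean activation above about 17%, with every replicate also reaching it, limit read from the data, passing the limit was not always enough; inconclusive = only one of the two conditions met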
# Xi reactivation – activators of X-chromosome reactivation in mouse fibroblasts | activation, % at 7.58 µM | AID 743238 | XiGFP mouse fibroblasts, % GFP-positive cells imaging, 3 d; cells co-treated with 5-aza-dC sensitizer; scaled so ellipticine positive control = 100% | 360,000 compounds, 0.055% hits;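 active = mean normalized replicate activation at least 10% and every replicate at or above 10%; inconclusive = only one of the two criteria met; inactive = mean below 10% and not all replicates reach 10%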
#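 Material: SV40-immortalized XiGFP fibroblast cells, line 68-5-11 | Buffer or medium: DMEM containing 5-aza-dC | Dosing: One concentration, pinned | Times: 3 d treatment, 15 min room-temperature fixation | Controls: Ellipticine 6 µM positive control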
# rRNA inh HTS – inhibits bacterial ribosomal RNA function over humanized ribosomes; 350,000 compounds, 1.6% hits; E. coli WT GFP vs humanized-ribosome RFP mutants, fluorescence, 24 h; active compounds read low; DMSO median 0, no signal -100; GFP signal change (wild-type ribosome), % (test concentration not listed);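 active = significant combined selectivity score with lowered wild-type GFP, culture density cut under 30%, mutant RFP and density less affected; inactive = any of these conditions unmet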
# Hits are given with their value; 0 = inactive; ? = inconclusive; - = no result given; ! = not confirmed by another sample. Sampled rows, rich in hits. Any-hit rate of the full collection: about 2.6%.
SMILES,PvdQ acylase,SR-BI HDL uptake,SR-BI DiI-HDL act,dFosB activator,Xi reactivation,rRNA inh HTS
N/C(=N\OC(=O)C1CC1)c1ccc([N+](=O)[O-])s1,0,0,0,0,0,-55.1
CC(=O)Nc1ccc(NC(=O)COc2cccc3c2OC(C)(C)C3)cc1,0,0,0,0,0,0
COc1ccc(OC)c(S(=O)(=O)Nc2cccc(O)c2)c1,0,0,0,0,0,0
Cc1ccc(NC(=O)c2oc3ccccc3c2NC(=O)C2CCCO2)cc1C (stereo unspecified),0,0,0,0,0,0
C[C@@H]1CN([C@@H](C)CO)C(=O)Cc2cc(NC(=O)Cc3ccccc3)ccc2O[C@@H]1CN(C)S(=O)(=O)c1cccs1,-,-,-,-,0,0
COC(=O)c1nn(-c2ccccc2)c(Sc2ccc(Br)cc2)c1/C=N/O,0,0,0,0,-,-20
CC(=O)Nc1c(Cl)c(Cl)c2c(c1Cl)C(=O)c1cc(Cl)ccc1-2,0,0,0,0,0,0
Cc1cc(C)c(C)c(S(=O)(=O)N2CCNCC2)c1C,0,0,0,0,0,0
Cc1ccc(N(C)S(=O)(=O)c2cccc(C(=O)OCC(=O)N3CCCC(C)C3)c2)cc1 (stereo unspecified),0,0,0,0,0,0
N#CCCn1nc(Cc2cccc3ccccc23)c(C#N)c1N,0,0,0,0,0,0
COc1cc(/C=C/C(=O)OCC(=O)c2c(N)n(C)c(=O)n(C)c2=O)ccc1OCC#N,0,71,0,0,0,0
CCOC(=O)N1CCN(S(=O)(=O)c2ccc(C(=O)NNc3nc4c(C)cc(C)cc4s3)cc2)CC1,-,-,-,-,0,-
CCOCC(=O)Nc1c(C(=O)Nc2ccc3c(c2)OCCO3)oc2ccccc12,0,0,0,0,0,-25
CCc1cc(C(=O)c2ccc(OC)cc2)c(NC(=O)CC(C)(C)CC(=O)O)s1,0,-,-,0,0,-28
CCn1nnc(NC(=O)c2ccc([N+](=O)[O-])o2)n1,0,0,0,0,0,-23.1
CC1=C(C(=O)OCc2ccccc2)C(c2cccnc2)c2c(n(C)c(=O)n(C)c2=O)N1 (stereo unspecified),0,0,0,0,0,-17!
COc1ccc(NC(=O)C(=O)c2cn(CC(=O)N3CCCC3)c3ccccc23)cc1OC,0,79.8,0,0,0,0
Cc1ccc(/C=C/C(=O)N(Cc2cccs2)C2CCS(=O)(=O)C2)cc1 (stereo unspecified),-,-,-,-,0,-29.0
O=C(Nc1ccc(F)cc1)C1CC2CCC1C2 (stereo unspecified),0,0,0,0,0,0
O=[N+]([O-])c1c(C(Cl)Cl)nn(-c2ccccc2)c1N1CCCC1,0,0,0,0,-,-43.4
CCOC(=O)N1CCN(CC(=O)Nc2c(C(=O)OC)[nH]c3cccc(Cl)c23)CC1,0,0,0,0,-,-15.5
CCc1ccc(C(=O)CN2C(=O)NC3(CCOc4ccccc43)C2=O)s1 (stereo unspecified),0,0,0,0,0,-
COc1ccc2c(c1)[nH]c1c(=O)n(/N=C/c3ccc(OC)c(COc4ccccn4)c3)cnc12,0,0,0,0,0,0
O=C1/C(=C/c2ccco2)CCC1C1CCCC1 (stereo unspecified),0,-,-,0,0,0
C=C1C(=O)c2sccc2C(c2ccc(OC)c(OC)c2)C1COC(C)=O (stereo unspecified),0,0,0,0,0,-25.4
SMILES,PvdQ acylase,SR-BI HDL uptake,SR-BI DiI-HDL act,dFosB activator,Xi reactivation,rRNA inh HTS
COCCNC(=O)CSc1ccccc1C(=O)NCC1CCCCC1,0,0,0,0,0,0
Cc1ccccc1-n1c(=O)cc(NCc2ccc3c(c2)OCO3)[nH]c1=O,0,0,0,0,-,-
CCOC(=O)C1=C(c2ccccc2)NC(=S)NC1C (stereo unspecified),0,72,0,0,-,-
CCOC(=O)N1CCN(S(=O)(=O)c2ccc(C(=O)NNc3nc4c(C)cccc4s3)cc2)CC1,0,102,0,0,0,0
Cc1ccc(-c2csc3ncn(Cc4ccc(C(=O)O)cc4)c(=O)c23)cc1C,0,0,0,0,0,0
CC1CC1C(=O)OCC(=O)Nc1ccc(N=Nc2ccccc2)cc1 (stereo unspecified),0,0,0,0,0,-18
O=C(/C=C/c1ccc(F)cc1)Nc1cccc(S(=O)(=O)N2CCOCC2)c1,0,74,0,0,0,0
Cc1cc(C)cc(OCc2ccc(C(=O)NN)o2)c1,0,0,0,0,0,-22.9
Cc1ccnc(SCc2cn3c(C)cccc3n2)n1,0,0,0,0,0,0
CCCN(CCC)C(=O)c1ccc2c(=O)n(Cc3ccco3)c(=S)[nH]c2c1,0,0,0,0,0,0
CC(C)C#Cc1ccc([C@H]2[C@@H](CO)N3CCCCN(S(=O)(=O)Cc4ccccc4)C[C@H]23)cc1,-,-,-,-,0,0
CCOc1ccc(S(=O)(=O)N2CCOCC2)cc1NC(=O)CN1C(=O)NC(C)(c2ccc(C)cc2)C1=O (stereo unspecified),0,0,0,0,0,0
COc1ccc(-c2nc(-c3ccc(O)cc3O)cs2)cc1OC,0,91.1,0,0,0,-
Cc1sc2ncn(CC(=O)Nc3ccccc3F)c(=O)c2c1-c1ccccc1,0,0,0,0,0,-28.4
COc1cccc(S(=O)(=O)N(C)C[C@@H]2Oc3ncc(-c4cccc(C(=O)N(C)C)c4)cc3C(=O)N([C@@H](C)CO)C[C@H]2C)c1,-,-,-,-,0,0
O=C(/C=C/c1ccco1)Nc1sc2c(c1C(=O)O)CCC2,0,0,0,0,-,-23.8
CC1(C(=O)NCCc2c[nH]c3ccccc23)CCN1Cc1csc2ccccc12 (stereo unspecified),-,-,-,-,0,0
CCn1c(O)c(/C=C2\C=Nc3ccccc32)sc1=Nc1ccccc1,0,79.9,0,0,-,0
COc1cc(/C=C/C(=O)OCC(=O)N2CCCc3ccccc32)ccc1OCC#N,0,0,0,0,0,-24
Cc1nc2ccccc2cc1C(=O)NCc1ccco1,0,0,0,0,-,-
Cc1cc(C(F)(F)F)c2c(C)nn(-c3ccccc3)c2n1,0,0,0,0,0,0
O=C(NCc1ccco1)C1CCN(C(=O)c2cc3sccc3n2Cc2ccc(F)cc2)CC1,0,0,0,0,-,-29
N#CC1C(=O)NC(=O)C(C#N)C12CCCc1sccc12 (stereo unspecified),-,-,-,-,0,0
COc1cccc(NC(=O)N2CCN(c3cccc(C)c3C)CC2)c1,0,71,0,0,-,-
COc1ccccc1/C=N/NC(=O)c1ccc(CN2C(=O)c3cccc4cccc2c34)cc1,0,88.7,0,0,0,0

# Screening data: PubChem BioAssay, Broad Institute
